Test results from ChEMBL document CHEMBL1140385, “Synthesis and antibacterial activity of 3-substituted-6-(3-ethyl-4-methylanilino)uracils” (J Med Chem, 2005).
≈ marks a conversion by molar mass, not a printed value.

Legend:
[1] = system: Enterococcus faecalis; assay: In vitro minimum inhibitory concentration against Enterococcus faecalis upon incubation at 37 degree C for 16 to 24 hr by dissolving in DMSO (1%); type: functional
Outline: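 Log-phase E. faecalis was grown in brain-heart infusion broth and seeded at (3-7) × 10^5 CFU/mL. Duplicate 2-fold dilutions ran from 20 to 1.25 µg/mL, final 1% DMSO. After 16-24 h at 37 °C with shaking, OD600 was read.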

[2] = system: Staphylococcus aureus; assay: In vitro minimum inhibitory concentration against Methicillin-resistant Staphylococcus aureus upon incubation at 37 degree C for 16 to 24 hr by dissolving in DMSO (1%); type: functional
Outline: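 Broth microdilution (modified NCCLS M7-A4). Staphylococci grown to log phase in Luria broth, seeded at (3-7) × 10⁵ CFU/mL. Compounds 2-fold diluted from DMSO stocks, 20 to 1.25 µg/mL, final 1% DMSO, in duplicate. Incubated 37 °C, 16-24 h, with shaking. OD600 read.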

[3] = system: Bacillus subtilis; assay: In vitro minimum inhibitory concentration against Bacillus subtilis upon incubation at 37 degree C for 16 to 24 h; type: functional
[4] = system: Staphylococcus aureus; assay: Serum effect on MIC against Staphylococcus aureus (Smith) as ratio of MIC value in presence and absence of 50% fetal calf serum; type: functional
Outline: (§1)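 Broth microdilution MIC was repeated with 50% fetal calf serum added to the growth medium (LB for S. aureus, brain-heart infusion broth for E. faecalis). The inoculum was (3-7) × 10^5 CFU/mL in 1% DMSO, incubated at 37 °C for 16-24 h, and read by OD600. The serum effect is the MIC with serum relative to the MIC without serum.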

[5] = system: Staphylococcus aureus; assay: In vitro minimum inhibitory concentration against Staphylococcus aureus upon incubation at 37 degree C for 16 to 24 hr by dissolving in DMSO (1%); type: functional
[6] = system: Enterococcus faecium; assay: In vitro minimum inhibitory concentration against Enterococcus fecium upon incubation at 37 degree C for 16 to 24 hr by dissolving in DMSO (1%); type: functional
Outline: (§2)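 Broth microdilution (modified NCCLS M7-A4). Enterococci grown to log phase in brain-heart infusion broth, seeded at (3-7) × 10⁵ CFU/mL. Compounds 2-fold diluted from DMSO stocks, 20 to 1.25 µg/mL, final 1% DMSO, in duplicate. Incubated 37 °C, 16-24 h, with shaking. OD600 read.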

[7] = system: Enterococcus faecium; assay: In vitro minimum inhibitory concentration against Vancomycin resistant Enterococci faecium upon incubation at 37 degree C for 16 to 24 hr by dissolving in DMSO (1%); type: functional; outline: as §2
[8] = system: Staphylococcus aureus; assay: In vitro minimum inhibitory concentration against Staphylococcus aureus (Smith) upon incubation at 37 degree C for 16 to 24 hr by dissolving in DMSO (1%); type: functional
[9] = system: Enterococcus faecalis; assay: Serum effect on MIC of compound was measured against Enterococcus faecalis as ratio of MIC value in presence and absence of 50% fetal calf serum; type: functional; outline: as §1
[10] = system: Staphylococcus aureus; assay: Effect on survival of staphylococcus aureus (Smith) ip-infected mice at a concentration 20 mg/kg; type: functional
Outline: (§3)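 Male pathogen-free Swiss-Webster mice (20-24 g), groups of five, infected ip with ca. 10⁸ CFU log-phase S. aureus Smith (grown 37 °C in LB, washed, in 0.5 mL LB). Single ip dose 15 min post-infection, in 10% DMSO/peanut oil or PBS. Survivors counted at 72 h post-infection.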

[11] = system: Staphylococcus aureus; assay: Effect on survival of staphylococcus aureus (Smith) ip-infected mice at a concentration 10 mg/kg; type: functional; outline: as §3
[12] = molecular target: DNA polymerase III PolC-type (Bacillus subtilis (strain 168), UniProt P13267); assay: Inhibitory concentration against Bacillus subtilis DNA polymerase IIIC using [3H]dTMP 250 pM (30 degree C for 10 min)
Chain of DNA polymerase III PolC-type (P13267 whole entry, the tested form may be a part): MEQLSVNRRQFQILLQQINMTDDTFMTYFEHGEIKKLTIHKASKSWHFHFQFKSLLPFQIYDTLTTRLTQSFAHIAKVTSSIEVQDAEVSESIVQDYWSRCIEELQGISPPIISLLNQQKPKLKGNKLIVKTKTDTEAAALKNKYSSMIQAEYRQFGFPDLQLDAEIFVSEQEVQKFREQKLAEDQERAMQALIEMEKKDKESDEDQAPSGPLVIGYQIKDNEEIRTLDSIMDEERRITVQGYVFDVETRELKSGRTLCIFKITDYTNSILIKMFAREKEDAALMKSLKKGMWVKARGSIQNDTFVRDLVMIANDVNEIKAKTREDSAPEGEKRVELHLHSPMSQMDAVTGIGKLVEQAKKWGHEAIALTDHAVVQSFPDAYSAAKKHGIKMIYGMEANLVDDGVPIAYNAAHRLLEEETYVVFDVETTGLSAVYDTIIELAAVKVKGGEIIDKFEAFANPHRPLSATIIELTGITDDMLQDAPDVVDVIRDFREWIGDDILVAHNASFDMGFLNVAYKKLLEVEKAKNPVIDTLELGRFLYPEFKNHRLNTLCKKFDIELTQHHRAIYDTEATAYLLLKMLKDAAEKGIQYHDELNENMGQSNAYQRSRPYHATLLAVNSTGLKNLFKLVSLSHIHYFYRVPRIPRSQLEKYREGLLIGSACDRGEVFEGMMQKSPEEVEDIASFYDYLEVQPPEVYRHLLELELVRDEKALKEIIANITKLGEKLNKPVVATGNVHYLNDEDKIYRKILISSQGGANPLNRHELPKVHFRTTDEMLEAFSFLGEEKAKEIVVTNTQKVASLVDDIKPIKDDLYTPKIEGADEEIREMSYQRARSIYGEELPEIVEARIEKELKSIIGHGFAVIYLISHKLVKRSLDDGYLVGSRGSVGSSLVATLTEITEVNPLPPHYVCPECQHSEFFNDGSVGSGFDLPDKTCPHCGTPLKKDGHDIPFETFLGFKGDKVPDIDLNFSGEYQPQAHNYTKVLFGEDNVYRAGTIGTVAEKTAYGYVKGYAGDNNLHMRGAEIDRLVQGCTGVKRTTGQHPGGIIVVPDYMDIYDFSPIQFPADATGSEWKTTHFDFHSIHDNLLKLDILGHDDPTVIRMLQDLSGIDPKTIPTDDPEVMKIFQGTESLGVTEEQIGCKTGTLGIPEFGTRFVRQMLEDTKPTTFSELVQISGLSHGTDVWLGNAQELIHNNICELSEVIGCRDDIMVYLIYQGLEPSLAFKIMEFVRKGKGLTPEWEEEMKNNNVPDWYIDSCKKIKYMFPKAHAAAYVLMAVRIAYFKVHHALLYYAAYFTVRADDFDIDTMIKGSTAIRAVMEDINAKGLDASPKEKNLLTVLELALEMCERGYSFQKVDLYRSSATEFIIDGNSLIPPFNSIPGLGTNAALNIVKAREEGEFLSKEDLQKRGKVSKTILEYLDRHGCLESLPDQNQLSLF
Outline: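 Homogeneous recombinant B. subtilis pol IIIC, 0.025-0.06 units, acted on activated calf thymus DNA with Mg2+, DTT, glycerol, dATP, dCTP, dTTP and [3H]dTTP, without dGTP. Compounds were serially diluted from DMSO. Reactions ran 10 min at 30 °C, were stopped with TCA-pyrophosphate, and the filter-collected precipitate was scintillation counted. Apparent Ki was read directly from this truncated assay; average standard deviation ±44%.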

CCn1cc(C(=O)O)c(=O)c2cc(F)c(N3CCNCC3)cc21 [NORFLOXACIN]
MIC [1]: 2.5 µg/mL (≈ 7.83 µM) | MIC [2]: 40 µg/mL (≈ 125 µM) | MIC [3]: 0.313 µg/mL (≈ 0.98 µM) | MIC+/MIC- [4]: 0.4 | MIC [5]: 0.625 µg/mL (≈ 1.96 µM) | MIC [6]: 10 µg/mL (≈ 31.3 µM) | MIC [7]: 80 µg/mL (≈ 251 µM) | MIC [8]: 0.156 µg/mL (≈ 0.489 µM) | MIC+/MIC- [9]: 2.2

CN[C@H](CC(C)C)C(=O)N[C@H]1C(=O)N[C@@H](CC(N)=O)C(=O)N[C@H]2C(=O)N[C@H]3C(=O)N[C@H](C(=O)N[C@H](C(=O)O)c4cc(O)cc(O)c4-c4cc3ccc4O)[C@H](O)c3ccc(c(Cl)c3)Oc3cc2cc(c3O[C@@H]2O[C@H](CO)[C@@H](O)[C@H](O)[C@H]2O[C@H]2C[C@](C)(N)[C@H](O)[C@H](C)O2)Oc2ccc(cc2Cl)[C@H]1O [VANCOMYCIN]
MIC [1]: 0.625 µg/mL (≈ 0.431 µM) | MIC [2]: 0.625 µg/mL (≈ 0.431 µM) | MIC [6]: 1.25 µg/mL (≈ 0.863 µM) | Activity [10]: 5 | MIC [7]: > 20 µg/mL | Activity [11]: 5

CCc1cc(Nc2cc(=O)n(CCCN3CCOCC3)c(=O)[nH]2)ccc1C
MIC [1]: 10 µg/mL (≈ 26.8 µM) | MIC [2]: 10 µg/mL (≈ 26.8 µM) | MIC+/MIC- [4]: 2.9 | MIC [6]: 5 µg/mL (≈ 13.4 µM) | MIC [7]: 5 µg/mL (≈ 13.4 µM) | MIC [8]: 10 µg/mL (≈ 26.8 µM) | MIC+/MIC- [9]: 1.6

CCc1cc(Nc2cc(=O)n(CCCCCO)c(=O)[nH]2)ccc1C
MIC [1]: 2.5 µg/mL (≈ 7.54 µM) | MIC [2]: 5 µg/mL (≈ 15.1 µM) | MIC [3]: < 1.25 µg/mL | Ki [12]: 43 nM | MIC+/MIC- [4]: 11.6 | MIC [5]: 5 µg/mL (≈ 15.1 µM) | MIC [6]: 2.5 µg/mL (≈ 7.54 µM) | MIC [7]: 2.5 µg/mL (≈ 7.54 µM) | MIC [8]: 2.5 µg/mL (≈ 7.54 µM)

CCc1cc(Nc2cc(=O)n(CCCCCCCCCO)c(=O)[nH]2)ccc1C
MIC [1]: 2.5 µg/mL (≈ 6.45 µM) | MIC [2]: 20 µg/mL (≈ 51.6 µM) | MIC [3]: < 1.25 µg/mL | Ki [12]: 87 nM | MIC+/MIC- [4]: >32 | MIC [5]: 20 µg/mL (≈ 51.6 µM) | MIC [6]: 2.5 µg/mL (≈ 6.45 µM) | MIC [7]: 2.5 µg/mL (≈ 6.45 µM) | MIC [8]: 2.5 µg/mL (≈ 6.45 µM)

CCc1cc(Nc2cc(=O)n(CCCO)c(=O)[nH]2)ccc1C
MIC [1]: 5 µg/mL (≈ 16.5 µM) | MIC [2]: 5 µg/mL (≈ 16.5 µM) | MIC [3]: < 1.25 µg/mL | Ki [12]: 130 nM | MIC+/MIC- [4]: 5.6 | MIC [5]: 2.5 µg/mL (≈ 8.24 µM) | MIC [6]: 2.5 µg/mL (≈ 8.24 µM) | MIC [7]: 2.5 µg/mL (≈ 8.24 µM) | MIC [8]: 5 µg/mL (≈ 16.5 µM)

CCc1cc(Nc2cc(=O)n(CCOCCO)c(=O)[nH]2)ccc1C
MIC [1]: 5 µg/mL (≈ 15 µM) | MIC [2]: 10 µg/mL (≈ 30 µM) | MIC+/MIC- [4]: 7.5 | MIC [6]: 5 µg/mL (≈ 15 µM) | MIC [7]: 2.5 µg/mL (≈ 7.5 µM) | MIC [8]: 5 µg/mL (≈ 15 µM) | Activity [11]: 4

CCc1cc(Nc2cc(=O)n(CCN3CCOCC3)c(=O)[nH]2)ccc1C
MIC [1]: 5 µg/mL (≈ 13.9 µM) | MIC [2]: 5 µg/mL (≈ 13.9 µM) | MIC+/MIC- [4]: 5.5 | MIC [5]: 10 µg/mL (≈ 27.9 µM) | MIC [7]: 5 µg/mL (≈ 13.9 µM) | MIC+/MIC- [9]: 2.7
